High-throughput results deposited in PubChem BioAssay by several laboratories.
LANA DNA inh = inhibitors of KSHV LANA C-terminal domain DNA binding. MBP-C-LANA/FAM-LBS DNA binding, fluorescence polarization. inhibition, % at 9 µM. actives 0.078% (n = 340,000). AID 504423;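 active = highest replicate inhibition at or above 60% at 9 µM, even if other replicates fall short; inactive = all replicates below 60% inhibition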;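 also: 0% = neutral control wells and 100% = 4 µM acridine orange control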
Keap1-Nrf2 PPI = inhibitors of human Keap1-Nrf2 protein-protein interaction | actives 0.15% (n = 340,000) | Q14145 | Keap1 Kelch-Nrf2 peptide fluorescence polarization, 1536-well | inhibition, % at 9.4 µM; in the data active = inhibition above about 12%;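 also: human Keap1 Kelch domain with fluorescein labeled Nrf2 9mer peptide probe; 0% = neutral control wells and 100% = peptide positive control; higher means more block of Keap1 binding to Nrf2 peptide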
Target sequence (Q14145 whole entry, looked up, the tested form may be a part): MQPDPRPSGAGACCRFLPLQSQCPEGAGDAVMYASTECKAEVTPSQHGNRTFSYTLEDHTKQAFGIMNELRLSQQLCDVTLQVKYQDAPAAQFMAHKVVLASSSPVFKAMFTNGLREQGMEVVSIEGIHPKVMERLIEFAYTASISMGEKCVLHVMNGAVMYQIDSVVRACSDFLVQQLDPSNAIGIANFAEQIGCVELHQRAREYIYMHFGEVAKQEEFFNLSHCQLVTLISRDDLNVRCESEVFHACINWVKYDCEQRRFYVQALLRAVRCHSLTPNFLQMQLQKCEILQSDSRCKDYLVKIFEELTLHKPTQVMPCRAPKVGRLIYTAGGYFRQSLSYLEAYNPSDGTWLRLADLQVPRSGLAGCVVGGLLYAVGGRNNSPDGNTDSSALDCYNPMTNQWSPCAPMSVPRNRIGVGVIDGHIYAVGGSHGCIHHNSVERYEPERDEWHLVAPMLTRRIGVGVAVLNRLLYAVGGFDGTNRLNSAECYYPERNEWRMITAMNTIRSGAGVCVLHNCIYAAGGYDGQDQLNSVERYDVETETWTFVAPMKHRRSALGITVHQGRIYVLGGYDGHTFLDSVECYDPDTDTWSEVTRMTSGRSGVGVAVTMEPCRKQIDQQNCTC
CAL PDZ FP-1 = inhibitors of human CAL PDZ peptide binding. Q9HD26. purified CAL PDZ, TMR-peptide fluorescence polarization, 1 h. inhibition, % at 24.9 µM. actives 0.92% (n = 300,000). AID 602252;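 active = mean inhibition of at least 30% with at least half of replicates also reaching 30%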;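 also: 0% = DMSO neutral control and 100% = excess unlabeled competitor peptide PRC23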
CAL PDZ FP-2 = inhibitors of human CAL PDZ peptide binding; inhibition, % at 20 µM; actives 0.02% (n = 330,000); purified CAL PDZ, TMR-peptide fluorescence polarization, 1 h;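 active = highest replicate inhibition of at least 40%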;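 also: plate controls were DMSO neutral control wells for no effect and unlabeled competitor peptide control wells for full effect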
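material = purified tagged CAL PDZ domain construct (CerCALP) | buffer or medium = sodium phosphate/NaCl buffer pH 7.4 with TCEP, IgG, Thesit | reagent = TMR-labelled reporter peptide T*-PRC34 bound in PDZ groove | incubation = 1 h room-temperature incubation prior to read | measured by = fluorescence polarization (mP) | evaluation = percent inhibition from loss of millipolarization | control set = unlabelled peptide and DMSO controls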
cardiac RTF act = cardiac RTF calcium sensitization; P19429+P45379; AID 493008; activation, % at 7.2 µM; actives 0.24% (n = 340,000); IANBD-labeled TnC RTF fluorescence at EC20 calcium; 0% EC20 calcium, 100% full calcium;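 active = activation above the mean over all tested compounds plus 3 SD, cut at about 30% in these data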;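 also: rise in fluorescence read as greater calcium sensitivity of cardiac thin filaments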
Cardiac RTF inh = cardiac RTF calcium desensitization | P19429+P45379 | IANBD-labeled cardiac RTF, Ca2+ fluorescence | inhibition, % at 7.15 µM | actives 0.12% (n = 340,000) | AID 493244;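 active = inhibition above the mean inhibition of all tested compounds plus 3 SD, cut at about 17% in these data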;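 also: assay run at fixed EC70 calcium of 1.6 mM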
RTF Ca inh conf = confirmation of inhibitors of cardiac thin filament calcium sensitivity. shares compounds with Cardiac RTF inh. reconstituted cardiac thin filaments, calcium sensitivity fluorescence. inhibition, % at 7.15 µM. actives 8% (n = 360). AID 504635; in the data active = inhibition above about 18%
An asterisk follows results filed as active; . = not tested or not shown. An excerpt weighted towards active compounds, which were near 1.3% of everything screened.

SMILES | LANA DNA inh | Keap1-Nrf2 PPI | CAL PDZ FP-1 | CAL PDZ FP-2 | cardiac RTF act | Cardiac RTF inh | RTF Ca inh conf
O=[N+]([O-])c1cccc(S(=O)(=O)N2CCN(S(=O)(=O)N3CCCCCC3)CC2)c1 | -1 | -4 | -6 | 1 | -4 | 0 | .
CC1(C)CC(=O)C(Sc2ccccc2)=C(O)C1 | 2 | -2 | . | -1 | 2 | 56* | 1
Cn1c(SCC(=O)NC2CCCC2)nnc1C(F)(F)F | -1 | -1 | 0 | 0 | -4 | 3 | .
CCCC(C(=O)Nc1ccc(S(=O)(=O)N2CCCC2)cc1)c1ccccc1 (centres undefined) | -2 | 1 | -7 | -1 | -13 | -3 | .
OC(CNCC1COc2ccccc2O1)COc1ccc(Cl)cc1 (centres undefined) | -1 | -3 | 1 | -1 | -7 | -7 | .
Oc1ccc(CCNc2c3ccccc3nc3ccccc23)cc1O | -8 | -6 | -5 | -1 | -1 | 3 | .
CN[C@H](CC(=O)O)C(=O)O | 1 | -1 | -2 | 1 | 6 | 18* | -2
Cc1ccc(C(=O)N2CCN(c3ccc(NC(=O)Cc4ccccc4)cc3)CC2)cc1 | 2 | 0 | -2 | -1 | 3 | 18* | -5
CC1CN(C(=O)c2cccc(S(=O)(=O)Nc3ccccc3Cl)c2)CC(C)O1 (centres undefined) | 1 | 0 | -3 | 0 | -3 | 1 | .
O=C(CN1CCc2ccccc2C1)Nc1ccccc1C(=O)NC1CC1 | -1 | 4 | . | -1 | -2 | 2 | .
COc1ccc(C(=O)NCC2(N3CCCCC3)CCCCC2)cc1S(=O)(=O)N(C)C | -1 | -12 | -5 | -2 | -3 | -12 | .
CCOc1ccc(NS(=O)(=O)c2ccc3c(c2)N(C(C)=O)CCS3)cc1 | -1 | -6 | -3 | -2 | 0 | 77* | -2
COc1ccc(OC)c(S(=O)(=O)NCC(c2ccco2)N2CCc3ccccc3C2)c1 (centres undefined) | -1 | 0 | -4 | 0 | -6 | 18* | -5
O=[N+]([O-])c1ccc(OCc2cccc(COc3ccc([N+](=O)[O-])cc3)n2)cc1 | 3 | -6 | 6 | 0 | 1 | 17* | -4
O=C1CCCc2c1cnc1ncnn21 | 0 | 0 | 0 | -1 | -6 | 18* | -3
COc1ccc(CNC/C=C/c2ccccc2)cc1 | 1 | -2 | -1 | -2 | 4 | -6 | .
CC1=C(C(=O)c2ccccc2)C(c2cccc([N+](=O)[O-])c2)NC(=S)N1 (centres undefined) | -1 | -3 | 6 | 0 | -6 | 4 | .
COc1ccc(/C=C2/CCc3ccccc3C2=O)cc1OC | -1 | 4 | -2 | -1 | 0 | -2 | .
Cc1ccc(NC(=O)COC(=O)/C=C/c2cccc(Cl)c2)cc1S(=O)(=O)N1CCOCC1 | -2 | 0 | -7 | -2 | 1 | 22* | -6
CCc1cc(C(=O)N/N=C/c2ccc(OC)cc2)c2ccccc2n1 | -1 | -1 | -6 | -2 | -9 | 18* | -5
CCn1nnc(NC(=O)c2ccc(-c3ccc(Cl)cc3)o2)n1 | -1 | -9 | 0 | -6 | 4 | 8 | .
Cn1c(SCC(=O)N2c3ccccc3Sc3ccccc32)nc2ccccc21 | 0 | -3 | -3 | -1 | 6 | 19* | -5
CC(C)(C)OC(=O)N(Cc1ccccc1)Cc1ccc(OCc2cccc(NC(=O)C3CC3)c2)cc1 | 1 | 2 | 0 | -1 | -4 | 5 | .
Cc1nc(/N=C\c2ccc(N(C)C)cc2)sc1C | 3 | 3 | 4 | -1 | 9 | -7 | .
Cc1c(CCOC(=O)C23CC4CC(CC(C)(C4)C2)C3)sc[n+]1CC(=O)c1ccccc1 | 0 | -5 | 0 | -2 | 3 | 19* | -6
SMILES | LANA DNA inh | Keap1-Nrf2 PPI | CAL PDZ FP-1 | CAL PDZ FP-2 | cardiac RTF act | Cardiac RTF inh | RTF Ca inh conf
Cc1cccnc1NC(=O)C1CCCN1S(=O)(=O)c1ccc(Cl)cc1 (centres undefined) | 0 | -2 | -6 | -2 | -5 | 29* | -3
Cn1nnnc1SCc1nc2ccccc2s1 | -2 | -7 | . | 0 | 0 | -1 | .
O=C(O)c1ccc2c(c1)C(=O)/C(=C\c1ccco1)C2=O | 70* | 1 | -4 | -4 | -12 | 20* | 1
CC(C)(C)C(=O)NC(n1cnc2c(N3CCOCC3)ncnc21)C(Cl)(Cl)Cl (centres undefined) | 1 | 1 | -6 | -1 | 1 | 19* | -9
CCN1/C(=C/c2ccc3ccccc3[n+]2CC)C=Cc2ccccc21 | -11 | -16 | -2 | -2 | -12 | 17* | 6
CN(CCc1ccccc1)C(=O)CCc1nnc(Cc2ccc3c(c2)OCO3)o1 | -1 | -1 | 2 | -2 | 8 | -5 | .
Cc1ccc(/C=N/NC(=O)CNC(=O)COc2ccc(Cl)cc2)o1 | 0 | -2 | . | 0 | -2 | 18* | -5
O=C(Nc1cc(S(=O)(=O)N2CCOCC2)ccc1N1CCCC1)C1CC1 | 1 | -1 | . | 0 | -4 | 19* | -3
CCOC(=O)c1ccc(NC(=S)N(CCCN2CCN(CC)CC2)Cc2cccs2)cc1 | 1 | 0 | -2 | -3 | -4 | 17* | -2
CCC1CN(C(=O)N2CCC(C(=O)NCCc3ccccc3)CC2)c2ccccc2O1 (centres undefined) | -2 | -2 | -7 | -1 | -6 | -4 | .
CCN(c1ccccc1)S(=O)(=O)c1cc(CN2C(=O)c3cccnc3C2=O)ccc1OC | 0 | 1 | -8 | -1 | -2 | -2 | .
COc1cc2c(ccc3cc(OC)c(OC)c(O)c32)cc1O | 19 | 4 | -2 | 1 | -27 | 26* | 10
Cc1cc(Br)c(NC(=O)COC(=O)c2ccc[n+]([O-])c2)c(Br)c1 | 0 | -1 | -10 | 0 | 0 | -2 | .
CN=C1N(C)C[C@@H]2[C@@H]3C(=O)N(Cc4ccccc4)C(=O)[C@@H]3[C@](Cc3ccccc3)(C(=O)OC)N12 | -1 | 3 | 3 | -1 | 5 | -4 | .
Cc1c(N2C(=O)/C(=C/c3ccc(N(C)C)cc3)N(C)C2=S)c(=O)n(-c2ccccc2)n1C | -9 | -38 | -6 | -2 | 14 | -22 | .
CCCNC(=O)CSc1nccn1Cc1ccc(OC)cc1 | 2 | 5 | 9 | 20 | 3 | 18* | -1
O=C(CSc1nnc(CNC(=O)c2ccc(F)cc2)o1)NCC1CCCO1 (centres undefined) | -1 | 1 | 0 | 0 | -5 | 27* | 0
N#Cc1cc2c(nc1SCc1ccccc1)CCCC2=O | 2 | -1 | 0 | 0 | 1 | 20* | 0
CN(CC(=O)Nc1ccccc1Cl)C(=O)c1ccccc1Sc1ccccc1C#N | -2 | -3 | 3 | -3 | -2 | -13 | .
